Laboratory results as given in ChEMBL document CHEMBL1148197, “Three new manzamine alkaloids from a common Indonesian sponge and their activity against infectious and tropical parasitic diseases” (J Nat Prod, 2004).
pEC50: −log10 of the molar value. Values after ≈ are worked out from the molar mass of the structure shown. Active and inactive are the calls of the source. No cut-off for these calls is given here.

Key:
Staphylococcus aureus [1] = assay: Antimicrobial activity against Staphylococcus aureus; type: functional, organism-based
Cryptococcus neoformans = assay: […] activity against Cryptococcus neoformans; type: functional, organism-based
Staphylococcus aureus [2] = assay: Antibacterial activity against methicillin-resistant Staphylococcus aureus; type: functional, organism-based
Vero [3] = assay: Cytotoxicity against african green monkey Vero cells at 4.7 ug/mL; type: cell-based; conditions: chlorocebus sabaeus
Plasmodium falciparum [4] = assay: Antimalarial activity against chloroquine-resistant Plasmodium falciparum W2 at 5 ug/mL; type: functional, organism-based
Plasmodium falciparum [5] = assay: Antimalarial activity against chloroquine-resistant Plasmodium falciparum W2; type: functional, organism-based
Plasmodium falciparum [6] = assay: Antimalarial activity against Plasmodium falciparum D6 at 5 ug/mL; type: functional, organism-based
[7] = tested on: Mycobacterium intracellulare; assay: Antibacterial activity against Mycobacterium intracellular; type: functional, organism-based
Leishmania donovani [8] = assay: Antileishmanial activity against Leishmania donovani at 5 ug/mL; type: functional, organism-based
Plasmodium falciparum [9] = assay: Antimalarial activity against Plasmodium falciparum D6; type: functional, organism-based
Leishmania donovani [10] = assay: Antileishmanial activity against Leishmania donovani; type: functional, organism-based
Vero [11] = assay: Cytotoxicity against african green monkey Vero cells; type: cell-based; conditions: chlorocebus sabaeus
Procedure, shortened: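 Vero (African green monkey kidney) cell cytotoxicity, reported in µg/mL. Compounds without cytotoxicity were scored at a tested concentration of 4.7 µg/mL.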

[12] = tested on: Mycobacterium tuberculosis; assay: Antitubercular activity against Mycobacterium tuberculosis H37Rv; type: functional
[13] = tested on: Human immunodeficiency virus 1; assay: Antiviral activity against HIV1 infected in human PBMCs; type: functional, organism-based

Row | Compound | Activity (Staphylococcus aureus [1]) | Activity (Cryptococcus neoformans) | Activity (Staphylococcus aureus [2]) | Activity (Vero [3]) | IC90 (Leishmania donovani [10]) | MIC [12] | IC50 [7] | pEC50 [13] | also measured
1 | O=C1CCCN2[C@@H]3[C@@]45CN6CCCC/C=C\CC[C@@]3(C=C(c3nccc7c3[nH]c3ccccc37)[C@@H]4CC6)O[C@]2(CC1)C5 | inactive | inactive | inactive | Non-toxic | – | – | – | – | Activity (Plasmodium falciparum [4]): inactive; IC50 (Plasmodium falciparum [5]): 3.7 µg/mL (≈ 6.57 µM); Activity (Plasmodium falciparum [6]): inactive; Activity [7]: inactive; Activity (Leishmania donovani [8]): inactive; IC50 (Plasmodium falciparum [9]): 1.6 µg/mL (≈ 2.84 µM)
2 | [O-][n+]1ccc2c([nH]c3ccccc32)c1C1=C[C@@]2(O)CC/C=C\CCCCN3CC[C@@H]1[C@]1(C[C@@H]4/C=C\CCCCN4[C@H]12)C3 | – | – | – | – | 3.8 µg/mL (≈ 6.73 µM) | 3.9 µg/mL (≈ 6.91 µM) | 0.2 µg/mL (≈ 0.354 µM) | – | IC50 (Staphylococcus aureus [1]): 0.5 µg/mL (≈ 0.885 µM); IC50 (Cryptococcus neoformans): 1 µg/mL (≈ 1.77 µM); IC50 (Leishmania donovani [10]): 1.1 µg/mL (≈ 1.95 µM); Activity (Vero [11]): 4.2 µg/mL; IC50 (Staphylococcus aureus [2]): 0.4 µg/mL (≈ 0.708 µM); IC50 (Plasmodium falciparum [5]): 0.013 µg/mL (≈ 0.023 µM); IC50 (Plasmodium falciparum [9]): 0.011 µg/mL (≈ 0.0195 µM)
3 | O=C1CCCN2[C@@H](CC1)C[C@]13CN4CCCC/C=C\CC[C@](O)(C=C(c5nccc6c5[nH]c5c(O)cccc56)C1CC4)[C@H]23 (stereo partly specified) [MANZAMINE F] | inactive | – | inactive | Non-toxic | 7 µg/mL (≈ 12.1 µM) | – | – | 5.14 | –
4 | O[C@]12C=C(c3nccc4c3[nH]c3ccccc34)[C@@H]3CCN(CCCC/C=C\CC1)C[C@@]31C[C@@H]3/C=C\CCCCN3[C@H]12 [MANZAMINE A] | – | – | – | – | 1.8 µg/mL (≈ 3.28 µM) | – | – | 5.38 | Activity (Vero [11]): 1.2 µg/mL
5 | O=C1CCCN2[C@@H](CC1)C[C@]13CN4CCCC/C=C\CC[C@](O)(C=C(c5nccc6c5[nH]c5ccccc56)C1CC4)[C@H]23 (stereo partly specified) [MANZAMINE E] | inactive | inactive | inactive | Non-toxic | 6.8 µg/mL (≈ 12 µM) | – | – | 4.88 | –
6 | CO[C@H]1/C=C/O[C@@]2(C)Oc3c(C)c(O)c4c(O)c(c(/C=N/N5CCN(C)CC5)c(O)c4c3C2=O)NC(=O)/C(C)=C\C=C\[C@H](C)[C@H](O)[C@@H](C)[C@@H](O)[C@@H](C)[C@H](OC(C)=O)[C@@H]1C [RIFAMPIN] | – | – | – | – | – | 0.5 µg/mL (≈ 0.608 µM) | – | – | –
7 | Oc1cccc2c1[nH]c1c(C3=C[C@@]4(O)CC/C=C\CCCCN5CC[C@@H]3[C@]3(CC6/C=C\CCCCN6[C@H]34)C5)nccc12 (stereo partly specified) | – | – | – | – | 11 µg/mL (≈ 19.5 µM) | – | – | 6.23 | Activity (Vero [11]): 1.1 µg/mL
8 | O[C@]12C=C(c3nccc4c3[nH]c3ccccc34)C3CCN(CCCC/C=C\CC1)C[C@@]31C[C@]34CC[C@H](CCCN3[C@H]12)O4 (stereo partly specified) [6-Deoxymanzamine X] | – | – | – | – | – | 1.8 µg/mL (≈ 3.19 µM) | 6.25 µg/mL (≈ 11.1 µM) | – | IC50 (Staphylococcus aureus [1]): 1.5 µg/mL (≈ 2.66 µM); IC50 (Cryptococcus neoformans): 2 µg/mL (≈ 3.54 µM); Activity (Vero [11]): 4.7 µg/mL; IC50 (Staphylococcus aureus [2]): 1.5 µg/mL (≈ 2.66 µM)
9 | O=CC1=C[C@@]2(O)CC/C=C\CCCCN3CC[C@@H]1[C@]1(C[C@@H]4/C=C\CCCCN4[C@H]12)C3 [IRCINAL] | inactive | inactive | inactive | Non-toxic | 8.5 µg/mL (≈ 20.7 µM) | 30.2 µg/mL (≈ 73.6 µM) | 50 µg/mL (≈ 122 µM) | 5.17 | IC50 (Leishmania donovani [10]): 4.6 µg/mL (≈ 11.2 µM); Activity (Plasmodium falciparum [4]): inactive; Activity (Plasmodium falciparum [6]): inactive
10 | O[C@]12C=C(c3nccc4c3[nH]c3ccccc34)[C@@H]3CCN(CCCC/C=C\CC1)C[C@@]31CC/C=C\CCCCN[C@H]12 [MANZAMINE J] | inactive | inactive | inactive | Non-toxic | 45 µg/mL (≈ 81.7 µM) | 1.7 µg/mL (≈ 3.09 µM) | 15 µg/mL (≈ 27.2 µM) | – | IC50 (Leishmania donovani [10]): 25 µg/mL (≈ 45.4 µM); IC50 (Plasmodium falciparum [5]): 0.75 µg/mL (≈ 1.36 µM); IC50 (Plasmodium falciparum [9]): 1.3 µg/mL (≈ 2.36 µM)
11 | C[C@@H]1[C@H](O)[C@@H](C)/C=C/C=C/C=C/C=C/C=C/C=C/C=C/[C@H](O[C@@H]2O[C@H](C)[C@@H](O)[C@H](N)[C@@H]2O)C[C@@H]2O[C@](O)(C[C@@H](O)C[C@@H](O)[C@H](O)CC[C@@H](O)C[C@@H](O)CC(=O)O[C@H]1C)C[C@H](O)[C@H]2C(=O)O [AMPHOTERICIN B] | – | – | – | – | 0.15 µg/mL (≈ 0.162 µM) | – | – | – | –
12 | O[C@@H]1CCCN2CC[C@@H]1O[C@@]13CC[C@@H](OC[C@]45CN6CCCC/C=C\CC[C@](O)(C=C(c7nccc8c7[nH]c7ccccc78)[C@@H]4CC6)[C@H]25)[C@@H](O)CCN1[C@@H]1[C@]2(CN4CCCC/C=C\CC[C@]1(O)C=C(c1nccc5c1[nH]c1ccccc15)[C@@H]2CC4)C3 [NEO-KAULUAMINE] | inactive | – | inactive | Non-toxic | 8.2 µg/mL (≈ 7.05 µM) | 2 µg/mL (≈ 1.72 µM) | 3 µg/mL (≈ 2.58 µM) | 5.64 | IC50 (Cryptococcus neoformans): 3 µg/mL (≈ 2.58 µM); IC50 (Leishmania donovani [10]): 4.2 µg/mL (≈ 3.61 µM); IC50 (Plasmodium falciparum [5]): 2.8 µg/mL (≈ 2.41 µM); IC50 (Plasmodium falciparum [9]): 1.7 µg/mL (≈ 1.46 µM)
13 | O=C1CCCN2[C@@H](CC1)C[C@]13CN4CCCC/C=C\CC[C@](O)(C=C(c5nccc6c5[nH]c5ccc(O)cc56)[C@@H]1CC4)[C@H]23 | – | – | – | – | – | – | – | – | Activity (Vero [11]): 4.3 µg/mL
14 | Oc1ccc2[nH]c3c(C4=C[C@@]5(O)CC/C=C\CCCCN6CC[C@@H]4[C@@]4(C6)C[C@@]67CC[C@@H](CCCN6[C@H]45)O7)nccc3c2c1 [MANZAMINE X] | – | – | – | Non-toxic | – | – | 1.5 µg/mL (≈ 2.58 µM) | 5.64 | IC50 (Staphylococcus aureus [1]): 1 µg/mL (≈ 1.72 µM); IC50 (Cryptococcus neoformans): 3 µg/mL (≈ 5.17 µM); IC50 (Staphylococcus aureus [2]): 0.75 µg/mL (≈ 1.29 µM)
15 | [O-][N+]1=C(C2=C[C@@]3(O)CC/C=C\CCCCN4CC[C@@H]2[C@]2(CC5/C=C\CCCCN5[C@H]23)C4)c2[nH]c3ccccc3c2CC1 (stereo partly specified) | inactive | inactive | inactive | Non-toxic | – | – | – | – | Activity [7]: inactive; Activity [13]: inactive
16 | OC1=C[C@@]2(O)CC/C=C\CCCCN3CC[C@@H]1[C@]1(C[C@@H]4/C=C\CCCCN4[C@H]12)C3 [IRCINOL A] | inactive | inactive | – | Non-toxic | 0.7 µg/mL (≈ 1.76 µM) | 1.9 µg/mL (≈ 4.77 µM) | 50 µg/mL (≈ 125 µM) | 5.37 | IC50 (Staphylococcus aureus [2]): 30 µg/mL (≈ 75.3 µM); IC50 (Plasmodium falciparum [5]): 3.1 µg/mL (≈ 7.78 µM); IC50 (Plasmodium falciparum [9]): 2.4 µg/mL (≈ 6.02 µM)
17 | N=C(N)c1ccc(OCCCCCOc2ccc(C(=N)N)cc2)cc1 [PENTAMIDINE] | – | – | – | – | 10 µg/mL (≈ 29.4 µM) | – | – | – | –
